Source: ChEMBL document CHEMBL1143704, “Cyathusals A, B, and C, antioxidants from the fermented mushroom Cyathus stercoreus” (J Nat Prod, 2007)

What was measured:
[1] = tested on: Radical scavenging activity; test: Antioxidant activity assessed as DPPH radical scavenging activity after 30 mins; format: functional
Summary of the method: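 10 µL DMSO sample dilutions (DMSO alone as control) added to 190 µL of 1.5 × 10^-4 M ethanolic DPPH radical. Incubated 30 min at 25 °C, then A517 read at steady state. % scavenged = (1 − Atest/Acontrol) × 100. EC50 is the concentration scavenging 50% of the DPPH radical.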

[2] = Antioxidant activity assessed as ABTS radical scavenging activity after 7 mins

Row | Compound | EC50 [1] | EC50 [2]
1 | COc1ccc(O)c(C(C)(C)C)c1.COc1ccc(O)cc1C(C)(C)C [BUTYLATED HYDROXYANISOLE] | 97.1 µM | 11.7 µM
2 | C/C=C/c1cc2c(c(=O)o1)-c1c(O)c(O)c(OC)c(C=O)c1CO2 [CYATHUSAL A] | 41.6 µM | 7.86 µM
3 | C/C=C/c1cc2c(c(=O)o1)-c1c(O)c(O)c(OC)c(C=O)c1C(O)O2 (configuration not stated) [CYATHUSAL B] | 46 µM | 11.1 µM

These reach a lower EC50 [1]. Values come first.

Row | EC50 [1] | EC50 [2] | Compound
4 | 37.6 µM | 14.5 µM | Cc1c(C)c2c(c(C)c1O)CCC(C)(C(=O)O)O2 (configuration not stated) [TROLOX]
5 | 28.6 µM | 8.36 µM | C/C=C/c1cc2c(c(=O)o1)-c1c(O)c(O)c(OC)c(C=O)c1C(OC)O2 (configuration not stated) [PULVINATAL]
6 | 26.6 µM | 9.1 µM | C/C=C/c1cc2c(c(=O)o1)-c1c(O)c(O)c(OC)c(C=O)c1C(OC(C)C)O2 (configuration not stated) [CYATHUSAL C]
